# Rows were chosen to be rich in hits. Some 2.8% of all compounds tested hit in one or more screens of this group.
# SF-1 act: SF-1 (human) activation; AID 522; 65,000 tested, 1.9% active; activation, % at 10 µM; CHO-K1 Gal4-SF-1 LBD luciferase reporter; % increase over DMSO SF-1-specific signal; Q13285;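 active = activation above the mean activation of all tested compounds plus 3 SD, cut at about 50% in these data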
# Target sequence (Q13285 whole entry, looked up, the tested form may be a part): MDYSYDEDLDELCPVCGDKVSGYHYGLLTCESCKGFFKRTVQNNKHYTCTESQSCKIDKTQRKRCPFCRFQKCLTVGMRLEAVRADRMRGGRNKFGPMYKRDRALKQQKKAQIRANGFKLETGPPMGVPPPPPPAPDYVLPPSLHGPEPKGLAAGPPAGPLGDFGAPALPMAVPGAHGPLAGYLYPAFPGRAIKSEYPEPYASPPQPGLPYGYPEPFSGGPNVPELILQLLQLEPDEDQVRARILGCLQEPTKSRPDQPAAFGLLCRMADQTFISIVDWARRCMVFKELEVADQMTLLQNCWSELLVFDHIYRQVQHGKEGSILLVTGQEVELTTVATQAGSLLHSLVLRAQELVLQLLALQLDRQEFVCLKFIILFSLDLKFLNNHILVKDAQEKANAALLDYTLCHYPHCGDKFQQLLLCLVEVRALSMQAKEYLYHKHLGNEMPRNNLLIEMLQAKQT
#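 Test system: transient Gal4-SF-1 LBD reporter, CHO-K1; Amount: 4,000 CHO-K1 cells per well; Doses: 10 µM only; Timing: compound exposure 20 h at 37 °C; Signal: luciferase light emission; Read-out basis: percent activation relative to DMSO median and mock-transfected background; Control set: DMSO negative control and −SF1 background wells; Replicates: one test per compound.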
# Jurkat tox 60K: cytotoxic compounds reducing Jurkat cell viability; Jurkat E6.1 viability, ATP luminescence, 48 h; inhibition, % at 4 µM; 56,000 tested, 1.2% active;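 active = inhibition above the mean inhibition of all tested compounds plus 3 SD, cut at about 28% in these data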
# RORa activator: activators of human nuclear receptor RORA. 65,000 tested, 1.5% active. activation, % at 10 µM. P35398. CHO-K1 Gal4-RORA LBD luciferase reporter, luminescence; percent increase over mock-subtracted basal signal;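 active = activation above the mean of all tested compounds plus 3 SD, cut at about 49% in these data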;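 note: 0% = DMSO-treated RORA cells and 100% = added signal equal to DMSO minus mock-transfected cells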
# MT1-MMP txn act: MT1-MMP promoter transcription activation | activation factor at 10 µM | 86,000 tested, 0.16% active | AID 750 | HT1080 MT1-MMP promoter luciferase reporter, luminescence, overnight; hits give high values;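 active = activation factor of at least 2 for MT1-MMP transcription at 10 µM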
# HEK293 NFkB inh: lowers PMA/ionomycin-induced NF-kB signal in HEK293 cells; HEK-293 NF-kB luciferase reporter, luminescence; inhibition, % at 3 µM; 62,000 tested, 0.21% active; AID 465;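 active = inhibition above the mean of all tested compounds plus 3 SD, cut at about 40% in these data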;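 note: 0% = stimulated DMSO wells and 100% = 10 µM reference inhibitor 5653914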
#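 Timing: 1 h pretreatment, 16 h stimulation, 37 °C; system: HEK-293 cells with stable firefly luciferase reporter driven by four HIV NF-kB elements; doses: 3 µM once, 0.30% DMSO; measured by: luciferase luminescence; control set: DMSO and 10 µM reference inhibitor; repeats: single test; reagent: PMA plus ionomycin mix as NF-kB-activating stimulus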
# * marks the source's active call; other numbers are inactive results; · = no result given.
SMILES,SF-1 act,Jurkat tox 60K,RORa activator,MT1-MMP txn act,HEK293 NFkB inh
COc1ccc(N2CCN(C(=O)CN3C(=O)c4ccccc4S3(=O)=O)CC2)cc1,12.3,·,-2.1,1.1,6.7
O=C(Nc1ccc2snnc2c1)N1CCOCC1,9.8,4.0,9.4,1.1,-1.3
COc1ccccc1S(=O)(=O)Cc1ccc(C(=O)N2CCN(c3ccc(C)cc3)C(C)C2)o1 (centres undefined),37.6,15.6,12.9,·,14.5
Cn1c(CSCc2ccc(F)cc2)nnc1SCC(=O)Nc1nccs1,-10.2,3.8,7.8,1,8.6
CCOC(=O)c1[nH]c2c(c1C)C(=O)CC(c1ccc(F)cc1)C2 (centres undefined),-20.3,95.4*,-22.9,0.4,39.7
Nc1cccc(-c2nc3ccccc3[nH]2)c1,39.1,-7.0,48.0,1.5,-7.4
CCOc1ccc(-c2nc(-c3cccnc3)no2)cc1OCC,·,·,·,1.4,·
COC(=O)c1ccccc1NC(=O)CN(c1ccc(OC)cc1)S(C)(=O)=O,·,·,·,1.3,·
COC(=O)c1cc(=O)nc2sc3ccccc3n12,3.0,-3.3,-2.0,1.6,13.2
COCCNC(=O)C1CC(c2cccc(OC)c2)=NO1 (centres undefined),3.9,8.3,-11.2,1.2,-17.6
Cc1c(C(=O)NCc2ccoc2)oc2ccc3c(c12)C(=O)CC(C)(C)O3,73.0*,0.3,71.2*,1.8,-20.3
c1csc(-c2cnc3ccccc3n2)c1,50.0*,-4.1,95.3*,1.1,-23.3
Cc1ccc2nc(NC(=O)c3cccs3)sc2c1,-40.7,·,-13.9,0.2,-60.5
CC(=O)Oc1ccc(N2C(=O)C3C4C=CC(CO)(O4)C3C2=O)cc1 (centres undefined),·,·,·,1.3,·
Cc1onc(-c2ccccc2Cl)c1C(=O)N1CCN(c2ccccc2)CC1,-6.1,0.0,-9.5,1.1,2.9
Cc1cc(C(=O)CSc2nc3ccccc3[nH]2)c(C)n1C,61.0*,6.6,59.3*,1,-25.1
CC(=O)Nc1ccc(-c2nnn(CC(=O)c3ccccc3)n2)cc1Cl,-8.5,9.4,11.2,1.2,29.4
CCn1cc(S(=O)(=O)CC(=O)Nc2ccc(C)cc2)c2ccccc21,-14.7,·,-12.1,1,9.2
COc1ccc(NS(=O)(=O)c2cc(C)ccc2NC(=O)c2cc(C)oc2C)cc1,-34.6,90.3*,-16.0,0.5,38.3
O=C(NCC1CCCO1)c1ccc(COCC(F)(F)C(F)F)cc1 (centres undefined),12.4,-5.9,6.2,1.7,0.8
CCCc1ccc(OCc2nc(-c3ccc(NC(=O)c4ccco4)cc3)no2)cc1,49.7*,5.6,43.7,1.3,-27.5
Cc1ccc2[nH]c3c(c2c1)CCCC3C(N)=O (centres undefined),13.0,·,9.7,0.9,·
COCCn1c(COC)nc2ccccc21,5.9,-1.0,3.0,1,3.3
CCCCn1c(CN2CCN(c3ccccc3)CC2)nc2c1c(=O)n(C)c(=O)n2C,-25.5,37.9*,-0.9,1,26.1
CC(C)(C)c1ccc(C(=O)N2CCC(C(=O)NCc3ccncc3)CC2)cc1,24.8,12.5,59.6*,1,-23.6
SMILES,SF-1 act,Jurkat tox 60K,RORa activator,MT1-MMP txn act,HEK293 NFkB inh
COc1ccc(-c2nnc3n2N=C(C)CS3)cc1,·,·,·,1,·
COc1ccc(-c2noc(CN(C(=O)c3ccc(OC(C)=O)cc3)C(C)C)n2)cc1OC,-4.4,-1.0,-12.7,1,-2.5
COC(=O)c1ccc(NC(=O)CN(c2ccc(OC)cc2)S(C)(=O)=O)cc1,74.8*,-4.3,66.4*,1.9,-7.4
Cc1onc(-c2ccccc2Cl)c1C(=O)N1CCN(c2cccc(Cl)c2)CC1,4.3,60.6*,18.9,1.1,28.9
CCOC(=O)C1CCCN(S(=O)(=O)c2ccc(C)cc2)C1 (centres undefined),-4.3,2.0,-22.3,1.1,20.8
O=C1CCCN1CCCNc1ncnc2c1cnn2-c1ccc(Cl)cc1,19.1,14.2,68.9*,1.5,-3.9
COC(=O)/C=c1\sc2n(c1=O)C(C)=CC(C)(C)N=2,-7.8,5.8,3.9,1.1,5.4
Cc1nc2ccc(C(=O)c3ccccc3)cc2[nH]1,56.9*,-1.5,12.6,1.4,2.2
COCCn1c(COc2ccc(C)cc2)nc2ccccc21,49.9*,-1.1,40.0,1.2,2.2
COc1ccc(OCc2ccc(C(=O)O)cc2)cc1,63.7*,2.1,16.6,1.3,-5.9
Cc1ccc2nc(NC(=O)c3ccc(Cl)s3)sc2c1,53.8*,-12.3,85.8*,1.1,-68.4
O=C(CNc1ccccc1)Nc1ccc(F)cc1,61.4*,6.2,2.7,1.7,-10.8
COc1ccc(-c2nnc(SCc3ccccc3)n2N)cc1,65.6*,2.8,39.0,1.8,2.6
O=C(Cc1cccs1)Nc1ccc(C(=O)O)cc1,-6.0,-3.4,1.8,1.9,13.2
CCOc1cccc(-c2nnc3n2N=C(c2cc(OC)ccc2OC)CS3)c1,46.2,·,61.1*,·,30.4
CC(C)NC(=O)COc1ccc(Cl)cc1Cl,·,·,·,1.2,·
CSc1nc2nc3c(c(=O)n2[nH]1)CN(Cc1ccccc1)CC3,-4.8,101.7*,-1.8,1.1,10.9
Cn1nc(CC(=O)Nc2ccc3c(c2)OCCO3)c2ccccc2c1=O,-62.4,94.7*,-74.8,1.2,32.3
COc1ccc(-n2ncc3c(NCCCN4CCOCC4)ncnc32)cc1,53.3*,5.2,25.8,1.2,-14.9
c1cnc2c(SCc3ccc(-c4nnco4)cc3)cccc2c1,62.5*,3.2,31.0,1.5,0.5
O=C1CCn2nc(-c3ccc(Cl)cc3)cc2N1,30.7,5.7,61.3*,1.5,-16.0
CN(CCCCCNC(=O)/C=N/O)Cc1ccccc1,3.4,·,-11.6,1.3,·
COc1ccccc1-c1cc(C(=O)Nc2ccccc2SC)no1,22.7,-5.8,-1.6,1.1,4.1
CN(C)S(=O)(=O)c1cccc(C(=O)N2CCN(Cc3ccccc3)CC2)c1,-3.9,-5.1,-9.4,1.2,19.6
CCOC(=O)c1c(NC(=O)CSc2nnc(C)s2)sc2c1CCC(CC)C2 (centres undefined),·,·,·,1.1,·
Nc1nonc1-c1noc(N2CCCCC2)n1,53.5*,3.7,25.9,1.4,-0.3
CCN(CC)S(=O)(=O)c1cccc(-c2nc3n(n2)Cc2ccccc2-3)c1,61.2*,0.0,45.6,1.1,-0.1
CCOc1ccccc1C1CC(=O)NC2=C1C(=O)CCC2 (centres undefined),19.9,64.5*,11.4,1.1,20.3
CCOC(=O)C1CCN(Cc2ccc(O)c3ncccc23)CC1,-76.9,43.2*,-24.0,1.1,8.6

# High-throughput results from PubChem.
